Bioassay records deposited in PubChem BioAssay by several laboratories.
Only some compounds are listed: those with a hit (about 1.8% of all), similar ones and a draw of the others.
Beta2AR agonist = activates human beta-2 adrenergic receptor causing internalization. response, % (no concentration beside the values). Am2.2-beta2AR cells, FAP receptor internalization, flow cytometry. P07550. AID 504454. 340,000 compounds, 0.43% hits;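 active = response above a set limit, near 3 SD of response in nonfluorescent compounds, cut at about 42% in these data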
CCR6 antagonist = antagonists of human CCR6 receptor; P51684; CHO-K1 CCR6 PathHunter beta-arrestin, luminescence, CCL20-stimulated; inhibition, % at 20 µM; 340,000 compounds, 0.49% hits;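 active = compounds whose inhibition of the agonist-driven luminescence signal at 20 µM reaches about 50%, limit read from the data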;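 also: cells stimulated with CCL20 at 14 nM final; plate controls were DMSO with CCL20 for no effect and DMSO without agonist for full effect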
Target sequence (P51684 whole entry, looked up): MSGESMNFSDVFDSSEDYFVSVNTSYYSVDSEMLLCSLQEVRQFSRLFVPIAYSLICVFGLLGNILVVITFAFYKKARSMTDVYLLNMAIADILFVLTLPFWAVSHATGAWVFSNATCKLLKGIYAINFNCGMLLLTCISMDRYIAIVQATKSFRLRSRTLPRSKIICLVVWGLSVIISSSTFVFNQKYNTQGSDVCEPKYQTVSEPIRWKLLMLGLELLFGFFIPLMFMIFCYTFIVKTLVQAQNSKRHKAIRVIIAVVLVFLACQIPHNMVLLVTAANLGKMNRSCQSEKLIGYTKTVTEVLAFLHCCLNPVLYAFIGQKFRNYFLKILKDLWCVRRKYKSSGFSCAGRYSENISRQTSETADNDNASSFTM
APJ ag = APJ receptor agonism; P35414; CHO-K1 APJ PathHunter beta-arrestin, luminescence; 0% DMSO wells, 100% apelin; activation, % at 20 µM; 330,000 compounds, 0.11% hits;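 active = activation more than six SD over the plate average, tested at 20 µM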;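 also: 0% = DMSO alone and 100% = apelin-13 at 10 nM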
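assay system = CHO-K1 APJ beta-arrestin complementation cell line | input = cell density 1000 per well | dosing = compound 20 µM once, DMSO 1% | timing = compound 90 min 25 °C, reagent 1 h | measured by = luminescence from split beta-galactosidase complementation, Galacton Star/Emerald II substrate | read-out basis = APJ agonist activity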
CXCR6 block = inhibitors of human CXCR6 receptor. O00574. CHO-K1 PathHunter CXCR6 beta-arrestin, luminescence. inhibition, % at 20 µM. 360,000 compounds, 0.36% hits. AID 602244; in the data active = inhibition above about 34%, passing the limit was not always enough;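 also: antagonist mode with CXCL16 agonist at 10 nM final; 0% = 10 nM CXCL16 with DMSO and 100% = unstimulated wells without agonist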
EBI2 block = blocks human EBI2 receptor beta-arrestin signaling; EBI2 beta-arrestin recruitment, luminescence, 7a,25-OHC stimulated; 360,000 compounds, 0.81% hits; P32249; inhibition, % at 5 µM; in the data active = inhibition above about 38%;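 also: enzyme fragment complementation signal reports receptor beta-arrestin coupling in cells; 0% = agonist plus DMSO wells and 100% = wells without agonist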
APJ antag = blocks the human apelin receptor APJ. inhibition, % at 20 µM. AID 2521. CHO-K1 APJ beta-arrestin complementation, luminescence. 330,000 compounds, 0.32% hits;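 active = inhibition above about 40% at 20 µM, limit read from the data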;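 also: cells challenged with 10 nM apelin-13 agonist together with compound; plate controls were apelin-13 plus DMSO wells for no effect and DMSO wells lacking apelin-13 for full effect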
CXCR6 confirm = confirmation of human CXCR6 receptor antagonists; AID 602409; 700 compounds, 65% hits; CHO-K1 CXCR6 PathHunter beta-arrestin, luminescence; shares compounds with CXCR6 block; inhibition, % at 20 µM;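 active = mean inhibition over four retests above 40%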;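 also: receptor stimulated with 10 nM CXCL16 agonist; beta-galactosidase fragment complementation upon beta-arrestin recruitment to receptor; plate controls were CXCL16 plus DMSO for no effect and DMSO without CXCL16 for full effect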
* = called active by the depositor; · = no result shown.

SMILES	Beta2AR agonist	CCR6 antagonist	APJ ag	CXCR6 block	EBI2 block	APJ antag	CXCR6 confirm
CCc1ccc(NC(=O)c2nc(S(=O)(=O)Cc3ccccc3)ncc2Cl)cc1	52*	·	1	82*	39	-9	80*
O=C(Nc1ccc(Oc2ccccc2)cc1)c1csc([C@@H]2O[C@H](CO)[C@H](O)[C@H](O)[C@H]2O)n1	·	·	·	48*	10	·	52*
CCOc1ccccc1NC(=O)c1nc(S(=O)(=O)Cc2ccccc2)ncc1Cl	23	51*	-9	56*	46*	18	53*
CCC(C)c1ccc(O)c(NC(=S)NC(=O)c2cccs2)c1 (configuration not stated)	·	·	·	59*	23	·	64*
O=C(N[C@@H](Cc1ccccc1)C(=O)N[C@@H](Cc1ccccc1)C(=O)O)OCc1ccccc1	5	-1	-3	-4	-11	22	·
CC(=O)OCCNc1cc(Sc2nc3ccccc3[nH]2)c2nonc2c1[N+](=O)[O-]	26	103*	·	96*	59*	·	105*
COc1ccc(-c2cc(=O)n(-c3ccc([N+](=O)[O-])cc3)[nH]2)cc1	12	38	-5	41*	1	29	14
O=C(NCc1cccc(C(F)(F)F)c1)c1csc(COCCO)n1	·	·	·	5	-11	·	·
Cc1cc(C)cc(N(CC(=O)NC2CCCC2)S(=O)(=O)c2c(C)[nH]c(=O)[nH]c2=O)c1	2	6	-5	4	-3	7	·
CCOc1ccc(CNc2ccc(N3CCN(Cc4ccccc4)CC3)cc2)cc1	11	15	8	102*	5	-21	11
CCCCCc1ccc(-c2cn(Cc3ccc(C(=O)c4ccccc4)cc3)nn2)cc1	3	-3	0	-4	-10	-5	·
CCCCC(=O)NC(=S)Nc1ccccc1C(=O)Nc1ccccc1	2	54*	-5	51*	15	27	54*
CCN1C(=O)[C@H]2[C@H]3CN=C(SCC(=O)c4ccccc4)N3[C@@](CC)(C(=O)OC)[C@H]2C1=O	-4	12	·	5	-1	·	·
CCCC(=O)OCCNc1cc(SCCC(=O)OC)c2nonc2c1[N+](=O)[O-]	18	62*	-4	50*	-9	20	63*
Cc1ccc(C(=O)OCC(=O)Nc2ccccc2C(F)(F)F)cc1S(=O)(=O)N1CCOCC1	5	10	0	2	3	6	·
O=C(Nc1nc(-c2ccccc2)c(-c2ccccc2)o1)c1ccc(F)cc1	-3	·	-4	41*	5	16	27
CCCCNC(=O)C1C(c2ccc(OC)cc2)=Nc2ccccc2N1C(=O)Cc1cc(OC)cc(OC)c1 (configuration not stated)	·	·	·	·	5	·	·
Cc1ccc(C)c(CC(=O)N2CCCC(c3cc(C(=O)NCc4cccnc4)no3)C2)c1 (configuration not stated)	·	·	·	-11	-1	·	·
CSc1ccccc1NC(=O)COC(=O)Cn1cc(C(F)(F)F)ccc1=O	-1	7	-1	0	-9	-5	·
O=C(c1ccc(F)cc1)C1CCN(C(=O)c2ccccc2)CC1	-6	10	0	-7	2	12	·
COC(=O)c1ccc(NC(=O)c2nc(S(=O)(=O)Cc3cccc(C)c3)ncc2Cl)cc1	29	67*	-11	66*	47*	34	61*
CN(C)/C=C(\C#N)c1nc2ccccc2[nH]1	-9	7	-2	6	-12	9	·
COc1ccc(N(CC(=O)NC2CCCC2)S(=O)(=O)c2c(C)[nH]c(=O)[nH]c2=O)cc1	6	7	-3	35*	-1	-61	8
C=CS(=O)(=O)c1ccc(Oc2ccc(S(=O)(=O)C=C)cc2)cc1	42*	74*	0	64*	47*	39	66*
Cc1ccc(-c2cc(C(=O)Nc3ccccc3C(N)=O)c3ccccc3n2)o1	15	18	-5	47*	11	28	1
SMILES	Beta2AR agonist	CCR6 antagonist	APJ ag	CXCR6 block	EBI2 block	APJ antag	CXCR6 confirm
COc1cccc(-n2nc(C#N)c(Cl)cc2=O)c1	84*	36	-3	50*	47*	49*	51*
COc1ccc(-c2ccc3[nH]c4c(c3c2)CCN2C(=O)[C@@H]([C@H](C)O)[C@@H](N(C)C(=O)Nc3ccc(F)cc3)C[C@@H]42)cc1	·	·	·	-9	1	·	·
CCOC(=O)c1ccc(NC(=O)c2nc(S(=O)(=O)Cc3ccccc3)ncc2Cl)cc1	15	89*	-3	70*	42*	34	73*
O=C(NC(=S)N1CCN(c2c(Cl)cccc2[N+](=O)[O-])CC1)c1cccs1	1	45	-3	38*	13	7	35
CN(Cc1ccc(C(C)(C)C)cc1)C(=O)C1CSC2(C)CCC(=O)N12 (configuration not stated)	1	4	-3	0	-8	4	·
O=C(Nc1cc(S(=O)(=O)N2CCCCCC2)ccc1OCC(F)(F)F)c1cnccn1	-6	9	-3	5	2	2	·
Cc1csc(NC(=O)CSc2nnc(NC(=O)COc3ccc(Cl)cc3)s2)n1	-9	12	1	-6	-4	5	·
CCC(=O)N1CCN(c2nnc(-c3ccccc3)c3ccccc23)CC1	-10	7	-1	5	1	16	·
CCN1CCN(C(=O)/C=C/c2ccc(C)o2)CC1	2	1	-4	3	-3	11	·
COc1ccc(N(CC(=O)NCCSC2CCCCC2)S(=O)(=O)c2ccccc2)c(OC)c1	2	·	1	9	5	-38	·
CC1=C(CO)C(=O)OC([C@@H](C)C2CC[C@H]3C4C[C@H]5O[C@]56[C@@H](O)C=CC(=O)[C@]6(C)C4CC[C@]23C)C1 (some centres not stated)	22	41	·	44*	55*	·	48*
O=C(O)CCN(CC(=O)c1ccc(Cl)cc1)S(=O)(=O)c1ccc([N+](=O)[O-])cc1	-5	-1	9	-4	-6	-9	·
Cc1ccc(/C=C/C(=O)N2CC(C)CC(C)C2)o1 (configuration not stated)	5	27	-1	76*	4	29	6
COc1ccc([C@H]2CC(=O)C[C@@H](CCn3cc(C)nn3)O2)cc1	·	·	·	-3	-4	·	·
CCc1cc(-c2cnnn2Cc2ccccc2)ccc1-c1cn(CC(C)C)nn1	·	·	·	60*	5	·	8
CCC(=O)N1CCCC1(C)C(=O)NCc1ccc(SC)cc1 (configuration not stated)	·	·	·	-2	-7	·	·
CC1=NN(c2ccc(C)cc2C)C(=O)C1C(c1ccccc1O)C1C(=O)N(c2ccc(C)cc2C)N=C1C (configuration not stated)	8	13	0	-6	9	-1	·
CCOC(=O)CS(=O)(=O)c1nc(-c2ccccc2)cc(C(F)(F)F)n1	109*	23	-4	51*	20	30	44*
CCC(=O)NC(Nc1sc2c(c1C(=O)OC)CCC2)C(Cl)(Cl)Cl (configuration not stated)	8	2	-2	-4	24	-1	·
CCc1nc2c(OCCC3CCCCC3)cccn2c1N(C)C(=O)c1cccs1	·	·	·	47*	29	·	39
